For data set [1], the target named is T1, Broad substrate specificity ATP-binding cassette transporter ABCG2 (Homo sapiens, UniProt Q9UNQ0).
T1 sequence (Q9UNQ0 whole entry): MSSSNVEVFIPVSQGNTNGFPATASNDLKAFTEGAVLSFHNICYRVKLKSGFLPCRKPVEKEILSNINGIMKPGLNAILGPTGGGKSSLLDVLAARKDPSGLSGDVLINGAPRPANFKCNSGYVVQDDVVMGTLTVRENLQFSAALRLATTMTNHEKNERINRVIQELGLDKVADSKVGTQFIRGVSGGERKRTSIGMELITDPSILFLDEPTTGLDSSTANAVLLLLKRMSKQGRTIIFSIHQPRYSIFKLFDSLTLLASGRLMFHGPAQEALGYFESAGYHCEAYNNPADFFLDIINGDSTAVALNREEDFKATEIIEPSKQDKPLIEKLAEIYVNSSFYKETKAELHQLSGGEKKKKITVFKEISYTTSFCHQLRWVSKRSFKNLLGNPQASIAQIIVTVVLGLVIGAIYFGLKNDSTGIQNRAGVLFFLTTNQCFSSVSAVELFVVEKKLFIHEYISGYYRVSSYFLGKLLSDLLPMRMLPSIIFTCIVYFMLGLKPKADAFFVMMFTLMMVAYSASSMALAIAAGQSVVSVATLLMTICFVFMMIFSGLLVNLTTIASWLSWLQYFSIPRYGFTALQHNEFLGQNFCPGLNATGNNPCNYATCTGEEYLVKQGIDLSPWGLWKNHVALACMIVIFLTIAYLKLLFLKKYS
As to the kind of experiment: Observed permeability in MDCK2 cells expressing human ABCG2 assessed as ABCG2-mediated apical to basolateral transport at 3 uM after 0.5 to 1 hrs by HPLC method. Type of data set: ADME, cell-based. The settings on record: mdck-ii. An outline of the steps:
(§1)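 Mock (empty pcDNA3.1) or rat Abcg2/human ABCG2-transfected MDCKII, G418-selected, seeded on 3.0-μm Transwell filters at 1.0×10^6 cells/well, grown 4 days to TEER >200 Ω·cm². Single isomer loaded apical or basolateral in serum-free Opti-MEM I with 0.2 μCi/ml [3H]mannitol, 37°C 5% CO2. Receiver sampled at 0.5 and 1 h. Quantified by HPLC-UV 290 nm. Permeability = initial rate/(area × donor concentration). Efflux ratio = B→A rate / A→B rate. n = 3, mean ± S.D.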

The target of data set [2] is T1, Broad substrate specificity ATP-binding cassette transporter ABCG2. As to the kind of experiment: Observed permeability in MDCK2 cells expressing human ABCG2 assessed as ABCG2-mediated basolateral to apical transport at 50 uM after 0.5 to 1 hrs by HPLC method. Format: ADME, cell-based. The settings on record: mdck-ii. Summed up: as §1
For data set [3], the target named is T2, ABCG2 (Homo sapiens, UniProt Q9UNQ0).
T2 sequence (Q9UNQ0 whole entry): T1 sequence (Q9UNQ0 whole entry)
Put plainly: Asymmetry efflux ratio in MDCK2 cells expressing human ABCG2 assessed as ABCG2-mediated drug transport ratio at 200 uM after 0.5 to 1 hrs by HPLC method. Format: ADME, cell-based. An outline of the steps:
as §1

Data set [4] deals with T3, Broad substrate specificity ATP-binding cassette transporter ABCG2 (Rattus norvegicus, UniProt Q80W57).
T3 sequence (Q80W57 whole entry): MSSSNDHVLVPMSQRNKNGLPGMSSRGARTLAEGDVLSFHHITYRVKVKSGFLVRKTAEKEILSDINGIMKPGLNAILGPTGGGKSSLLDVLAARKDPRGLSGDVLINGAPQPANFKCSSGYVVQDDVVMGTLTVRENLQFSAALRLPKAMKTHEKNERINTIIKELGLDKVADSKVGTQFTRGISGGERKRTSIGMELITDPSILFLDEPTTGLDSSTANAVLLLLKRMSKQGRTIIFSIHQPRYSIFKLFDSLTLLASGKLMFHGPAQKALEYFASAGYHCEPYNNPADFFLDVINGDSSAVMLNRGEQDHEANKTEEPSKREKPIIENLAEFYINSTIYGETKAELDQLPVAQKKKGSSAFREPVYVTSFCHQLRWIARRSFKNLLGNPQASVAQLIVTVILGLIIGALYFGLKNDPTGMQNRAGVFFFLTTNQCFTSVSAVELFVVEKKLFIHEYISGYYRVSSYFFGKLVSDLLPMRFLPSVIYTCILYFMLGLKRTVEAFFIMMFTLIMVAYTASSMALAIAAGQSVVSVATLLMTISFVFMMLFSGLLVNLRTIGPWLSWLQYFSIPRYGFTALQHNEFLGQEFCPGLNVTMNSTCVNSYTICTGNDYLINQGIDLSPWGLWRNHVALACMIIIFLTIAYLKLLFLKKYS
Put plainly: Observed permeability in MDCK2 cells expressing rat ABCG2 assessed as ABCG2-mediated apical to basolateral transport at 30 uM after 0.5 to 1 hrs by HPLC method. Type of data set: ADME, cell-based. The following applies: mdck-ii. Summed up:
as §1

Data set [5] has as its target T3, Broad substrate specificity ATP-binding cassette transporter ABCG2. Put plainly: Observed permeability in MDCK2 cells expressing rat ABCG2 assessed as ABCG2-mediated basolateral to apical transport at 50 uM after 0.5 to 1 hrs by HPLC method. Format: ADME, cell-based. The following applies: mdck-ii. An outline of the steps:
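rAbcg2-transfected MDCKII monolayers seeded at 1.0×10^6 cells/well on 3.0-μm filters, grown 4 days to TEER >200 Ω·cm². Serum-free Opti-MEM I on both sides. Individual PAN isomer plus 0.2 μCi/ml [3H]mannitol loaded basolaterally, 37°C, 5% CO2. Receiver sampled at 0.5 and 1 h, PAN quantified by HPLC-UV 290 nm. P_obs = initial transfer rate/(area × initial donor concentration). Mean ± S.D., n = 3.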

For data set [6], the target named is T4, ABCG2 (Rattus norvegicus, UniProt Q80W57).
T4 sequence (Q80W57 whole entry): T3 sequence (Q80W57 whole entry)
As to the kind of experiment: Asymmetry efflux ratio in MDCK2 cells expressing rat ABCG2 assessed as ABCG2-mediated drug transport ratio at 30 uM after 0.5 to 1 hrs by HPLC method. Format: ADME, cell-based. An outline of the steps: as §1

Data set [7] can be described thus: Observed permeability in MDCK2 cells assessed as apical to basolateral transport at 10 uM after 0.5 to 1 hrs by HPLC method. Type of data set: ADME, cell-based, Canis lupus familiaris. The settings on record: dog, mdck-ii. An outline of the steps:
as §1

Data set [8] can be described thus: Observed permeability in MDCK2 cells assessed as apical to basolateral transport at 30 uM after 0.5 to 1 hrs by HPLC method. Format: ADME, cell-based, Canis lupus familiaris. The following applies: dog, mdck-ii. Summed up: as §1
A short description of data set [9]: Observed permeability in MDCK2 cells assessed as apical to basolateral transport at 50 uM after 0.5 to 1 hrs by HPLC method. Type of data set: ADME, cell-based, Canis lupus familiaris. The settings on record: dog, mdck-ii. Summed up:
as §1

Data set [10] is described as follows: Observed permeability in MDCK2 cells assessed as apical to basolateral transport at 200 uM after 0.5 to 1 hrs by HPLC method. Type of data set: ADME, cell-based, Canis lupus familiaris. The following applies: dog, mdck-ii. An outline of the steps: as §1
Data set [11] is described as follows: Observed permeability in MDCK2 cells assessed as apical to basolateral transport at 3 to 200 uM after 0.5 to 1 hrs by HPLC method. Format: ADME, cell-based, Canis lupus familiaris. The settings on record: dog, mdck-ii. Summed up:
as §1

Data set [12] is described as follows: Observed permeability in MDCK2 cells assessed as basolateral to apical transport at 10 uM after 0.5 to 1 hrs by HPLC method. Type of data set: ADME, cell-based, Canis lupus familiaris. The settings on record: dog, mdck-ii. Summed up:
as §1

The nature of data set [13]: Observed permeability in MDCK2 cells assessed as basolateral to apical transport at 200 uM after 0.5 to 1 hrs by HPLC method. Format: ADME, cell-based, Canis lupus familiaris. The settings on record: dog, mdck-ii. Summed up:
as §1

Data set [14] is described as follows: Asymmetry efflux ratio in MDCK2 cells assessed as drug transport ratio at 3 uM after 0.5 to 1 hrs by HPLC method. Format: ADME, cell-based, Canis lupus familiaris, MDCK-II. The settings on record: dog, MDCK. Summed up:
as §1

A short description of data set [15]: Asymmetry efflux ratio in MDCK2 cells assessed as drug transport ratio at 10 uM after 0.5 to 1 hrs by HPLC method. Format: ADME, cell-based, Canis lupus familiaris, MDCK-II. The following applies: dog, MDCK. Summed up: as §1
Data set [16] is described as follows: Asymmetry efflux ratio in MDCK2 cells assessed as drug transport ratio at 200 uM after 0.5 to 1 hrs by HPLC method. Type of data set: ADME, cell-based, Canis lupus familiaris, MDCK-II. The following applies: dog, MDCK. Summed up:
as §1

Our source for the Papp and efflux ratio values is ChEMBL document CHEMBL3525931, “Stereoselective interaction of pantoprazole with ABCG2. II. In vitro flux analysis” (Drug Metab Dispos, 2012).

Each structure is given as a SMILES string.

Consider `COc1ccnc(C[S@+]([O-])c2nc3cc(OC(F)F)ccc3[nH]2)c1OC`, for which the Papp amounted to 16.9 uL/hr/cm2 in [1]; 156 uL/hr/cm2 in [2]; 92.5 uL/hr/cm2 in data set [4]; 137 uL/hr/cm2 in [5]; 123 uL/hr/cm2 in data set [7]; 116 uL/hr/cm2 in data set [8]. For the same compound, the Papp is on record as 121 uL/hr/cm2 in data set [9]; 130 uL/hr/cm2 in data set [10]; 121 uL/hr/cm2 in data set [11]; 130 uL/hr/cm2 in [12]; 135 uL/hr/cm2 in [13]. The efflux ratio at 200 µM on ABCG2 [3] was found to be 1; in data set [16] it was 0.99. In addition, the efflux ratio at 30 µM at ABCG2 [6] worked out at 1.63. The efflux ratio at 3 µM in [14] is 1.01. Further, the efflux ratio at 10 µM in data set [15] came out at 1.06.

On to `COc1ccnc(C[S@@+]([O-])c2nc3cc(OC(F)F)ccc3[nH]2)c1OC`, for which the Papp in data set [1] was determined as 30 uL/hr/cm2; in data set [2] it was 195 uL/hr/cm2; in data set [4], 33.5 uL/hr/cm2; in [5], 194 uL/hr/cm2; in data set [7] it was 114 uL/hr/cm2; in data set [8] it was 110 uL/hr/cm2. For the same compound, the Papp stood at 123 uL/hr/cm2 in data set [9]; 142 uL/hr/cm2 in [10]; 121 uL/hr/cm2 in [11]; 121 uL/hr/cm2 in data set [12]; 140 uL/hr/cm2 in [13]. Also, the efflux ratio at 200 µM on ABCG2 [3] was 1.42; in data set [16] it was 0.98. Also, the efflux ratio at 30 µM at ABCG2 [6] came out at 6.16. In data set [14], the efflux ratio at 3 µM was 1.01. Besides, the efflux ratio at 10 µM in [15] was determined as 1.07.
